# Laboratory results taken from article PMC4506215 (Nature, 2015).
# Positions count from the first letter of the chain named. pIC50: −log10 of the molar value.
# Key:
# [1] = target: T1, mutant AR (expressed in LNCaP) (Homo sapiens, UniProt P10275, T878A); assay: cell-based; type: binding
# T1 sequence (P10275 1-920 T878A): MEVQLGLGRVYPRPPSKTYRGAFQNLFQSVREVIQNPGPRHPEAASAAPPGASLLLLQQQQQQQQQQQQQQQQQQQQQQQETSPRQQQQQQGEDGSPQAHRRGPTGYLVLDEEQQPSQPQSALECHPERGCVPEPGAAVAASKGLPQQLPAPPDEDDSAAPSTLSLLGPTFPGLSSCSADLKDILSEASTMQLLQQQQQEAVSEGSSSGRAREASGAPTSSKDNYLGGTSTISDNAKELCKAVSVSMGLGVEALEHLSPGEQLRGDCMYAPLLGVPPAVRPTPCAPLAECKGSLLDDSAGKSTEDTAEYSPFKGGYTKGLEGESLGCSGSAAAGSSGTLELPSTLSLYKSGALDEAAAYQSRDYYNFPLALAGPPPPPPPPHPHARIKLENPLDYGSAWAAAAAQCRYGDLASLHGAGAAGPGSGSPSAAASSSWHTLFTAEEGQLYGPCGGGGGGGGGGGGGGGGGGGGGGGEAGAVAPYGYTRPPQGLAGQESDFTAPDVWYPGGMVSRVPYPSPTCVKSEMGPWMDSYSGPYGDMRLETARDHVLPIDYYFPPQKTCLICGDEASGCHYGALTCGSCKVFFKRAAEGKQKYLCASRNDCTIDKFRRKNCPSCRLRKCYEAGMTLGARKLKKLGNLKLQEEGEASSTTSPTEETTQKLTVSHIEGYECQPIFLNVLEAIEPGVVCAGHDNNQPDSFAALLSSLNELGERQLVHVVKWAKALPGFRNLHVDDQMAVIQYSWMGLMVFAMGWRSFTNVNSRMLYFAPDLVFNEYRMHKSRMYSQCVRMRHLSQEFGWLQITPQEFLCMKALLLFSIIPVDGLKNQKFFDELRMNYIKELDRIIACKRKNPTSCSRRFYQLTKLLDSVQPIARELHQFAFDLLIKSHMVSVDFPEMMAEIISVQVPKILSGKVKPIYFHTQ
# [2] = target: T2, wild-type AR (expressed in LAPC4) (Homo sapiens, UniProt P10275); assay: cell-based; type: binding
# T2 sequence (P10275 1-920): T1 sequence (P10275 1-920 T878A) with A878T
# SRD5A = target: T3, SRD5A (Homo sapiens, UniProt P18405); assay: Conversion of [3H]-AD to 5α-reduced androgens in LAPC4 cells; type: cell-based; conditions: up to 100 μM
# T3 sequence (P18405 1-259): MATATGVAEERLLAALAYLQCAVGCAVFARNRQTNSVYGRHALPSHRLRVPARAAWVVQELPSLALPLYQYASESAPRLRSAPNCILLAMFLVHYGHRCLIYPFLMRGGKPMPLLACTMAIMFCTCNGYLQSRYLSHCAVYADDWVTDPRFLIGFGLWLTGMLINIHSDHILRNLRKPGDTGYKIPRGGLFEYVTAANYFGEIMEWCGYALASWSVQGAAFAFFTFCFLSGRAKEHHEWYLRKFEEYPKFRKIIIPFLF
# How it was run: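 LAPC4 cells (IMDM, 10% FBS) seeded at 0.2 million/well for ~24 h, then given [3H]-AD mixed with unlabeled AD (final 100 nM, ~1,000,000 cpm/well) plus test compound at 37°C. Medium treated with β-glucuronidase (65°C, 2 h), extracted with ethyl acetate:isooctane (1:1), dried. Steroids separated by C18 reverse-phase HPLC, methanol/water gradient. Biological n=3; repeated three times.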
# [3] = patients, wide interpatient variability; cited from earlier work
# metastatic CRPC = conditions: cited from earlier work
# LNCaP cells = assay: Cell proliferation assay, DHT-induced growth; type: cell-based; conditions: DHT 0.5 nM, 2, 4 and 6 days
# How it was run: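 LNCaP cells (0.1 million/mL) in phenol red-free RPMI-1640 with 10% charcoal-stripped FBS plus androgen and/or test compound. Medium changed every other day. Cells lysed after 2, 4 or 6 days; growth measured as DNA content by Hoechst fluorescence. Two-tailed Student's t-test.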
Structure (SMILES),pIC50 [1],pIC50 [2],effect on conversion from AD to 5α-reduced androgens (SRD5A),Cmax [3] [nM],survival in metastatic CRPC (metastatic CRPC),effect on DHT-stimulated cell growth (LNCaP cells)
"C[C@]12CC[C@H](O)CC1=CC[C@@H]1[C@@H]2CC[C@]2(C)C(c3cccnc3)=CC[C@@H]12 [Abi, abiraterone]",6.38,< 6.30,no detectable effect,~1000,,
CNC(=O)c1ccc2cc([C@@]3(O)CCn4cncc43)ccc2c1 [TAK-700],,,,,failed to prolong survival,
CNC(=O)c1ccc(N2C(=S)N(c3ccc(C#N)c(C(F)(F)F)c3)C(=O)C2(C)C)cc1F [enzalutamide],,,no detectable effect,,,more potent than Abi
